Bioassay records: PubChem, The Scripps Research Institute Molecular Screening Center
In the library only some 2.3% were active in any assay of this set; here they are far more common.
TAAR1 ag = human TAAR1 agonism; Q96RJ0; CHO RD-HGA16 TAAR1, Fluo-8 calcium fluorescence; vehicle wells 0%, saturating PEA agonist 100%; activation, % at 3 µM; hit rate 0.99% among 360,000;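 active = activation above the mean activation of all test compounds in the run plus 3 SD, cut at about 38% in these data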
Target sequence (Q96RJ0 whole entry, looked up): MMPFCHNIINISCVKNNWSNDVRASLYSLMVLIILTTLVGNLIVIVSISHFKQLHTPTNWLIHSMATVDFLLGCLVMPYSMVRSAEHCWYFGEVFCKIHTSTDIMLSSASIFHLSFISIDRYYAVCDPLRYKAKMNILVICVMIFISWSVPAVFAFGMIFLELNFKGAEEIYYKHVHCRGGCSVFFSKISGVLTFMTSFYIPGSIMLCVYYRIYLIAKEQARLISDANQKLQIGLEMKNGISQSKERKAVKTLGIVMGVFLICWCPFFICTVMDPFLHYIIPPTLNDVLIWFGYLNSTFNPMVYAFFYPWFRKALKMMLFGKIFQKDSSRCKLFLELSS
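Benchmarks: low control DMSO, high control PEA (EC100); System: CHO RD-HGA16 cells carrying human TAAR1 plus Gα16; Detection: Fluo-8 fluorescence, 5 s baseline then 140 s kinetic read; Schedule: 17-24 h plating, Fluo-8 75 min 37 °C, 30 min RT; Read-out basis: % activation from peak over basal fluorescence ratio, DMSO-to-PEA scaled.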
OXTR potentiator = potentiators of human oxytocin receptor; CHO-OTR cells, Fluo-8 calcium fluorescence, potentiator mode; 0% = oxytocin EC15, 100% = EC100; AID 2445; activation, % at 3 µM; hit rate 0.061% among 320,000; P30559;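 active = activation above that plate's cutoff, the mean activation of tested compounds plus 3 SD, cut at about 6.6% in these data, passing the limit was not always enough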;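 note: 100% uses oxytocin at 75 nM as the full agonist control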
Target sequence (P30559 whole entry, looked up): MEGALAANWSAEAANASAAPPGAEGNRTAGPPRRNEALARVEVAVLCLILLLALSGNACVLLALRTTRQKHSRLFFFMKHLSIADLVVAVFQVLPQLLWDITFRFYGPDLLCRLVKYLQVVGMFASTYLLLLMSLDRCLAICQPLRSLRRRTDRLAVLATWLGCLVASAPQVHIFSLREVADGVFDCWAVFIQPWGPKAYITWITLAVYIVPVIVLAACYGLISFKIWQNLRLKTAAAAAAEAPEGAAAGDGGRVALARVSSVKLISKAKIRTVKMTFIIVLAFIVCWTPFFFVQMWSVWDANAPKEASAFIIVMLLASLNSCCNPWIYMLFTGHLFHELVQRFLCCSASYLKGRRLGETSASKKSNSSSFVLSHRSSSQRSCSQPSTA
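Assay system: CHO cell line stably expressing human OTR | Also added: Oxytocin at about EC15, sub-maximal agonist stimulus | Times: Compound 6 min at room temperature before oxytocin, 100 s read | Measured by: Fluo-8 intracellular calcium fluorescence, ex 470-495, em 515-575 nm | Controls: EC15 oxytocin alone as 0%, 75 nM oxytocin as 100%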
TAAR1 antagonist = antagonists of human TAAR1. Q96RJ0. CHO RD-HGA16 TAAR1, Fluo-8 calcium fluorescence, antagonist. hit rate 1.5% among 360,000. inhibition, % at 3 µM. AID 624466;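 active = inhibition above a per-plate cutoff, the mean inhibition of test compounds on that plate plus 3 SD, cut at about 49% in these data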;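 note: 0% = DMSO plus EC80 beta-PEA response and 100% = DMSO alone without agonist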
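Material: RD-HGA16 CHO cells with stable hTAAR1 and Gα16; Dosing: single nominal final test compound concentration of 3 µM; Schedule: seeding 17-24 h prior, 75-min 37 °C, 30-min RT dye loading; Detection: kinetic Fluo-8 calcium fluorescence measurement; Measure: % inhibition from peak post-agonist over basal fluorescence ratio; Benchmarks: vehicle and agonist controls.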
OXTR agonist = agonists of human oxytocin receptor | activation, % at 3 µM | hit rate 0.32% among 320,000 | P30559 | AID 2435 | CHO-OTR cells, Fluo-8 calcium fluorescence; normalized: DMSO 0%, oxytocin 100%;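 active = activation above the mean of all tested compounds plus 3 SD, cutoff set per screening run, cut at about 20% in these data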;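 note: peak over basal fluorescence ratio from a 100 s FLIPR kinetic read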
V1R ag counter = V1a receptor agonism, counter-screen for OXTR agonists | CHO-V1R cells, Fluo-8 calcium fluorescence, agonist mode; 0% DMSO, 100% 3 nM vasopressin | AID 2797 | hit rate 0.25% among 320,000 | activation, % at 3 µM | P37288;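 active = activation above the mean activation of all tested compounds plus 3 SD, per screening run, cut at about 20% in these data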;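 note: signal is peak over basal fluorescence ratio across a 100 second FLIPR read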
TAAR1 ag conf = human TAAR1 agonism, confirmed. shares compounds with TAAR1 ag. CHO RD-HGA16 TAAR1, Fluo-8 calcium fluorescence; scaled: DMSO 0%, maximal phenethylamine 100%. activation, % at 3 µM. hit rate 82% among 2,400. AID 651783;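 active = activation above a cutoff set at the run's mean compound activation plus 3 SD, cut at about 39% in these data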
Ga16 nonsel ag = counter-screen for TAAR1 agonists: nonselective agonists in parental cells; shares compounds with TAAR1 ag; CHO-Ga16 parental, Fluo-8 calcium fluorescence; normalized to maximal ATP response, DMSO zero; activation, % at 3 µM; hit rate 50% among 2,400;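 active = activation above the run cutoff, the mean activation over all tested wells plus 3 SD, cut at about 12% in these data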;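 note: 0% = DMSO wells and 100% = maximal ATP response on the peak over basal ratio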
TAAR1 desens = human TAAR1 agonist that also desensitizes the receptor; CHO RD-HGA16 hTAAR1, Fluo-8 calcium, beta-PEA response inhibition; AID 651951; shares compounds with TAAR1 ag; hit rate 46% among 2,400; inhibition, % at 3 µM;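 active = inhibition above the run cutoff, the mean inhibition of all test compounds plus 3 SD, cut at about 49% in these data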;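 note: beta-PEA stimulus applied at its EC80; loss of beta-PEA calcium signal after compound pretreatment read as receptor desensitization; 0% = DMSO with beta-PEA at EC80 and 100% = DMSO alone without agonist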
Ga16 nonsel ant = nonselective Ga16 antagonism, counter-screen | inhibition, % at 3 µM | CHO-Ga16 ATP-induced calcium, Fluo-8 fluorescence | shares compounds with TAAR1 ag | AID 651952 | hit rate 39% among 2,400;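 active = inhibition above the plate's mean compound inhibition plus 3 SD, computed per plate, cut at about 22% in these data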;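 note: 0% = EC80 ATP with DMSO and 100% = DMSO wells without ATP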
Numbers without * were called inactive.

CCOC(=O)C1=C(N)N2C(=O)C(C)SC2=C(C(=O)OCC)C1c1ccccc1 (stereo not given) was read as TAAR1 ag 7.0, OXTR potentiator -9.5, TAAR1 antagonist 3.0, OXTR agonist -0.4 and V1R ag counter 1.1.
For C[C@H](CO)N1C[C@H](C)[C@@H](CN(C)Cc2ccc3c(c2)OCCO3)OCc2cnnn2CCCC1=O the results were TAAR1 ag 1.4 and TAAR1 antagonist -5.4.
`COc1ccc(/C=C(/NC(=O)c2ccco2)C(=O)NCc2ccco2)cc1` gave TAAR1 ag 1.1 and TAAR1 antagonist -15.1.
`O=C(Nc1cc(S(=O)(=O)N2CCCCC2)ccc1O)c1ccccc1NS(=O)(=O)c1ccc(F)c(F)c1` gave TAAR1 ag 11.8, OXTR potentiator -11.1, TAAR1 antagonist 4.4, OXTR agonist 0.1 and V1R ag counter 4.8.
Cc1ccc(C)c(N/C(N)=N/c2nc(C)cc(C)n2)c1 was read as TAAR1 ag 116.4*, OXTR potentiator -18.4, TAAR1 antagonist 97.7*, OXTR agonist 20.6*, V1R ag counter 26.1*, TAAR1 ag conf 104.9*, Ga16 nonsel ag 66.6*, TAAR1 desens 99.3* and Ga16 nonsel ant 76.2*.
For CCC1CN(C(=O)N2CCC(C(=O)NCCc3ccccc3)CC2)c2ccccc2O1 (stereo not given) the results were TAAR1 ag 53.0*, OXTR potentiator -11.6, TAAR1 antagonist 57.8*, OXTR agonist 6.6, V1R ag counter 6.7, TAAR1 ag conf 84.2*, Ga16 nonsel ag 15.7*, TAAR1 desens 83.0* and Ga16 nonsel ant 34.2*.
`CCOC(=O)C1CCCN(C(=S)Nc2ccc(C)cc2C)C1` (stereo not given) gave TAAR1 ag 69.0*, OXTR potentiator 1.6, TAAR1 antagonist 60.3*, OXTR agonist -1.1, V1R ag counter -0.6, TAAR1 ag conf 34.0, Ga16 nonsel ag -0.6, TAAR1 desens 31.2 and Ga16 nonsel ant 8.8.
CC1(C)C[C@H](O)[C@]2(CO)[C@H](O)C[C@]3(C)C(=CCC4[C@@]5(C)CC[C@H](O)C(C)(C)C5CC[C@]43C)[C@@H]2C1 (stereo not given in full) was read as TAAR1 ag 51.2*, OXTR potentiator -1.5, TAAR1 antagonist 36.0, OXTR agonist 1.4, V1R ag counter 0.6, TAAR1 ag conf 32.5, Ga16 nonsel ag 7.9, TAAR1 desens 32.1 and Ga16 nonsel ant 20.7.
`Cc1cc(=O)oc(C)c1C(=O)NCCC1=CCCCC1` gave TAAR1 ag 5.7, OXTR potentiator 0.3, TAAR1 antagonist 5.1, OXTR agonist 0.6 and V1R ag counter 0.6.
Screening CC(CC(=O)O)n1nnc2ccccc21 (stereo not given) returned TAAR1 ag 2.1, OXTR potentiator 2.4, TAAR1 antagonist -18.4, OXTR agonist -0.1 and V1R ag counter 4.2.
For Cc1cc2ncn(C(=O)c3cc(-c4ccccc4)nc4ccccc34)c2cc1C the results were TAAR1 ag 0.7, OXTR potentiator -11.8, TAAR1 antagonist 3.3, OXTR agonist -2.1 and V1R ag counter 0.1.
Screening COC(=O)c1sc2ncn(CC(=O)NCCc3ccc(OC)c(OC)c3)c(=O)c2c1C returned TAAR1 ag -0.2, OXTR potentiator -7.6, TAAR1 antagonist -9.2, OXTR agonist -0.3 and V1R ag counter 0.5.
For COC(=O)c1sc(NC(=S)NC(=O)c2ccccc2Cl)nc1C the results were TAAR1 ag 50.4*, OXTR potentiator -2.0, TAAR1 antagonist -14.8, OXTR agonist 2.7, V1R ag counter 9.7, TAAR1 ag conf 29.3, Ga16 nonsel ag 22.9*, TAAR1 desens 11.3 and Ga16 nonsel ant 12.1.
`COc1cc(OC)nc(Nc2nc(C(N)Cc3ccccc3)cs2)n1` (stereo not given) gave TAAR1 ag 17.5 and TAAR1 antagonist -7.3.
For OC(c1ccccc1)(c1ccccc1)C1CCN(CCCOc2ccc(-c3ccncc3)cc2)CC1 the results were TAAR1 ag 41.8*, TAAR1 antagonist 53.1*, TAAR1 ag conf 45.8*, Ga16 nonsel ag 26.9*, TAAR1 desens 54.3* and Ga16 nonsel ant 36.2*.
Screening CCn1cc(C(=O)O)c(=O)c2cc(F)c(N/N=C/c3ccccc3)cc21 returned TAAR1 ag 55.9*, OXTR potentiator -4.9, TAAR1 antagonist 69.9*, OXTR agonist 1.3, V1R ag counter 0.0, TAAR1 ag conf 82.1*, Ga16 nonsel ag 2.5, TAAR1 desens 85.0* and Ga16 nonsel ant 8.1.
`Cc1ccccc1C(=O)c1cccn1CC(=O)NCc1ccccc1Cl` gave TAAR1 ag 50.2*, OXTR potentiator -19.9, TAAR1 antagonist 33.7, OXTR agonist 0.0, V1R ag counter -2.0, TAAR1 ag conf 4.8, Ga16 nonsel ag 6.1, TAAR1 desens 10.4 and Ga16 nonsel ant 16.1.
Screening CC(C)NC(=O)NC(=O)CSc1ncc(C(F)(F)F)cc1Cl returned TAAR1 ag 10.5, OXTR potentiator -6.0, TAAR1 antagonist 4.0, OXTR agonist -1.4 and V1R ag counter -1.9.
For COc1cccc2cc(C(=O)N3CCN(C/C=C/c4ccccc4)CC3)c(=O)oc12 the results were TAAR1 ag 3.8, OXTR potentiator -18.6, TAAR1 antagonist 10.2, OXTR agonist -1.2 and V1R ag counter 0.5.
For O=C(c1ccccn1)N1CCN(S(=O)(=O)c2ccc3ccccc3c2)CC1 the results were TAAR1 ag 1.9, OXTR potentiator -7.4, TAAR1 antagonist -11.8, OXTR agonist 2.5 and V1R ag counter 2.1.
For O=C(O)c1cc2c(s1)CCCC2 the results were TAAR1 ag -1.2, OXTR potentiator -1.1, TAAR1 antagonist -22.7, OXTR agonist 1.9 and V1R ag counter 0.8.
For ClC(Cl)(c1nnnn1-c1ccccc1)c1nnnn1-c1ccccc1 the results were TAAR1 ag 58.4*, OXTR potentiator -5.3, TAAR1 antagonist 38.0, OXTR agonist 4.3, V1R ag counter 4.3, TAAR1 ag conf 52.4*, Ga16 nonsel ag 24.2*, TAAR1 desens 35.7 and Ga16 nonsel ant 29.4*.
N#CCCN(Cc1cccnc1)CN1C(=O)c2ccccc2C1=O was read as TAAR1 ag -0.4 and TAAR1 antagonist 13.8.
